Assay results as given in ChEMBL document CHEMBL1155216, “A direct synthesis of 5,6-dihydroindolo[2,1-a]isoquinolines that exhibit immunosuppressive activity” (Bioorg Med Chem Lett, 2009).
The source made the active and inactive calls. The calls are words filed in the database; no cut-off is given here.

Assays:
[1] = Cytotoxicity against mouse splenocytes assessed as cell viability after 72 hrs by MTS assay; format: cell-based; settings: splenocyte
How it was run: (§1)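 Spleen cells from non-infected mice, no stimulus added, cultured at 5 × 10⁶ cells/ml in AIM-V medium (1.25 × 10⁵ cells/well) with each compound for the stated time at 37 °C, 5% CO₂, humidified. MTS plus phenazine ethosulfate then added and incubated 3 h more. Absorbance read at 490 nm. Viability compared against vehicle control.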

[2] = system: Splenocyte; assay: Immunosuppressive activity in influenza virus A/PR/8/34-H1N1 infected mouse splenocytes assessed as reduction of IFN-gamma level at 0.5 mg/ml after 48 hrs by ELISA; format: functional, cell-based
How it was run: (§2)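 Spleen cells from mice taken 7 days after influenza infection; RBCs lysed with ammonium chloride, washed in HBSS, 5 × 10⁶ cells/ml in AIM-V. Restimulated with virus, compounds at 0.5 mg/ml final, triplicate, 37 °C, 5% CO₂. Supernatants collected at 48 h for IL-2 and IFN-γ and at 96 h for IL-10. Sandwich ELISA, TMB readout, four-parameter standard-curve fit.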

[3] = Cytotoxicity against mouse splenocytes assessed as cell viability after 48 hrs by MTS assay; format: cell-based; settings: splenocyte; how it was run: as §1
[4] = Cytotoxicity against mouse splenocytes assessed as cell viability after 24 hrs by MTS assay; format: cell-based; settings: splenocyte; how it was run: as §1
[5] = system: Splenocyte; assay: Immunosuppressive activity in influenza virus A/PR/8/34-H1N1 infected mouse splenocytes assessed as reduction of IL-10 level at 0.5 mg/ml after 96 hrs by ELISA; format: functional, cell-based; how it was run: as §2
[6] = system: Splenocyte; assay: Immunosuppressive activity in influenza virus A/PR/8/34-H1N1 infected mouse splenocytes assessed as reduction of IL-2 level at 0.5 mg/ml after 48 hrs by ELISA; format: functional, cell-based; how it was run: as §2

Compound | Activity [1] | Activity [2] | Activity [3] | Activity [4] | Activity [5] | Activity [6]
COc1cccc2cc3n(c12)CCc1ccccc1-3 | Toxic | Active | Toxic | Toxic | Active | Active
COc1cc2cc3n(c2cc1OC)CCc1ccccc1-3 | Toxic | Active | Toxic | Toxic | Active | Active
COc1cc2c(cc1OC)-c1cc3cccc(OC)c3n1CC2 | – | Active | – | – | Active | Active
c1ccc2c(c1)CCn1c-2cc2ccccc21 | – | Active | – | – | Active | Active
COc1cc2c(cc1OC)-c1cc3cc(OC)c(OC)cc3n1CC2 | Toxic | Active | Toxic | Toxic | Active | Active
COc1cc2c(cc1OC)-c1cc3ccc(C(F)(F)F)cc3n1CC2 | Non-toxic | Active | Non-toxic | Toxic | Active | Active
COc1cc2c(cc1OC)-c1cc3ccccc3n1CC2 | Toxic | Active | Toxic | Toxic | Active | Active
FC(F)(F)c1ccc2c(c1)cc1n2CCc2ccccc2-1 | Non-toxic | Active | Non-toxic | Non-toxic | Active | Active
COc1cc2c(cc1OC)-c1cc3cc(C(F)(F)F)ccc3n1CC2 | Toxic | Active | Toxic | Toxic | Active | Active
FC(F)(F)c1ccc2cc3n(c2c1)CCc1ccccc1-3 | Non-toxic | Active | Non-toxic | Toxic | Active | Active
